Experimental data from ChEMBL document CHEMBL1135440, “(+)-Dinapsoline: an efficient synthesis and pharmacological profile of a novel dopamine agonist” (J Med Chem, 2002).

How the values were obtained:
Rattus norvegicus [1] = experiment: In vivo number of rotations at a dose of 0.2 mg/kg administered subcutaneously to Sprague-Dawley rats; format: functional; conditions: route subcutaneous
How it was run: (§1)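 Sprague-Dawley rats with unilateral 6-OHDA lesions of medial forebrain bundle, prescreened for rotation to amphetamine (5 mg/kg: 800 rotations/3 h) and apomorphine (0.2 mg/kg: 100 rotations/1 h). Subcutaneous dosing; rotations counted over 10 h, mean ± sem, n 5–10 per group. Each rat received four treatments, weekly, counterbalanced order.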

Rattus norvegicus [2] = experiment: In vivo number of rotations at a dose of 2 mg/kg administered subcutaneously to Sprague-Dawley rats; format: functional; conditions: route subcutaneous; how it was run: as §1
[3] = In vitro intrinsic activity which is the ratio of the cyclase response of compound relative to that of dopamine; format: functional
How it was run: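 cAMP accumulation in SK-N-MC cells (endogenous D1), varying compound concentrations with 1 mM IBMX, 10 min at 37 °C, cAMP by radioimmunoassay, nonlinear curve fitting. Intrinsic activity taken as ratio of compound maximal cyclase response to that of dopamine.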

SK-N-MC [4] = experiment: In vitro adenylate cyclase response in neuroblastoma cell line SK-N-MC; format: functional, cell-based; conditions: Homo sapiens
How it was run: (§2)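 SK-N-MC human neuroblastoma cells with endogenous D1 receptor, seeded at 10⁵ cells/mL 1 day before assay (37 °C, 5% CO₂). Cells exposed to varying compound concentrations in assay buffer with 1 mM IBMX, 10 min at 37 °C; stopped with 0.1 N HCl; cAMP measured by radioimmunoassay; dose-response curves fitted by nonlinear regression.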

SK-N-MC [5] = experiment: In vitro adenylate cyclase response in neuroblastoma cell line; format: functional, cell-based; conditions: Homo sapiens; how it was run: as §2

Intrinsic activity [3] | EC50 (SK-N-MC [4]) [nM] | EC50 (SK-N-MC [5]) [nM] | Compound | Rotations/10 h (Rattus norvegicus [1]) | Rotations/10 h (Rattus norvegicus [2])
 |  |  | CCCc1cc2c(s1)CN[C@@H]1CCc3cc(O)c(O)cc3[C@@H]21 [A-86929] | 1100 | 4200
1.2 | 190 |  | Oc1ccc2c(c1O)Cc1cccc3c1C2CNC3 (racemic) | 1900 | 4800
1 |  | 220 | Oc1ccc2c(c1O)Cc1cccc3c1[C@H]2CNC3 | 4100 | 7000
 |  | > 10000 | Oc1ccc2c(c1O)Cc1cccc3c1[C@@H]2CNC3 | 8 | 7
